Test results from ChEMBL document CHEMBL3612040, “Discovery of Selective Small Molecule Inhibitors of Monoacylglycerol Acyltransferase 3” (J Med Chem, 2015).
pIC50: −log10 of the molar value. Blank lines part the entries; values can stand above or below the compound they belong to. The source made the active and inactive calls. The rule behind the calls is not given here.

Experiments:
[1] = Intrinsic clearance in human liver microsomes; assay type: ADME; settings: read-out: CLH
[2] = Lipophilicity, logD of the compound at pH 7.4; assay type: physicochemical; settings: buffer
In short: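 Shake-flask octanol:water partition at pH 7.4, with MS analysis of samples.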

[3] = Apparent permeability in RRCK cells; assay type: ADME, cell-based, Canis lupus familiaris, MDCKII-LE; settings: dog, MDCK
CYP2C8 = molecular target: T1, CYP2C8 (Homo sapiens, UniProt P10632); assay: Inhibition of CYP2C8 (unknown origin) at 3 uM; assay type: ADME
T1 sequence (P10632 whole entry): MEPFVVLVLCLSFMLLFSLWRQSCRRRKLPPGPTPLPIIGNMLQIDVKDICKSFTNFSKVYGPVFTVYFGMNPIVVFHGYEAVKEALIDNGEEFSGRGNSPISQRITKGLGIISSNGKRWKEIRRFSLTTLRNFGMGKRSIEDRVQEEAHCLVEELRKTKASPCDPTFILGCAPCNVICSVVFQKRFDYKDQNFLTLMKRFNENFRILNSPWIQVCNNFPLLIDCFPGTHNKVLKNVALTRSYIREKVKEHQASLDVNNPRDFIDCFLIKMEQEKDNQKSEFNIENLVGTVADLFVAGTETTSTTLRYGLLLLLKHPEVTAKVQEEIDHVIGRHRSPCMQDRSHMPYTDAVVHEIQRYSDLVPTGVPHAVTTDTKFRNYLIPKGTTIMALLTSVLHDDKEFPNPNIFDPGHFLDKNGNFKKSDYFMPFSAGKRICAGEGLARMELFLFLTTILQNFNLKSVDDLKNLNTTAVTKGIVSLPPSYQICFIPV

CYP2C9 = CYP2C9 (Homo sapiens, UniProt P11712); assay: Inhibition of CYP2C9 (unknown origin) at 3 uM; assay type: ADME
Chain of CYP2C9 (P11712 whole entry): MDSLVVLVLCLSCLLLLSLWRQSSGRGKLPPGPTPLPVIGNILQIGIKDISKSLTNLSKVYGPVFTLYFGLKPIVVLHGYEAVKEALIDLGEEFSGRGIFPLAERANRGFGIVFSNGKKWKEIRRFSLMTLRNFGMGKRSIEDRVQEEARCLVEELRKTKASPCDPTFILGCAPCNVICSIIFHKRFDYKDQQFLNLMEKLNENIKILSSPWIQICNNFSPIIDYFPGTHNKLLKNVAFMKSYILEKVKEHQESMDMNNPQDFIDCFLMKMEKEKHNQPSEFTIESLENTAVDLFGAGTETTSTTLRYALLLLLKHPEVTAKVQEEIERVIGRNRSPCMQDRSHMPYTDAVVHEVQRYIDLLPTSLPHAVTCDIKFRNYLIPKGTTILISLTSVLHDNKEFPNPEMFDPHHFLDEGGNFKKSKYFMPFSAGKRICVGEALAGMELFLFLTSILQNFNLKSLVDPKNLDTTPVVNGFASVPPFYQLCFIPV

[4] = Systemic clearance in mouse at 1 mg/kg, iv; assay type: ADME, organism-based; settings: in vivo
In short: (§1)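 Single 1 mg/kg intravenous dose in mice; systemic clearance, volume of distribution and effective half-life derived from plasma pharmacokinetics.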

Cytochrome P450 1A2 = molecular target: T2, Cytochrome P450 1A2 (Homo sapiens, UniProt P05177); assay: Inhibition of human CYP1A2; assay type: ADME
T2 sequence (P05177 whole entry): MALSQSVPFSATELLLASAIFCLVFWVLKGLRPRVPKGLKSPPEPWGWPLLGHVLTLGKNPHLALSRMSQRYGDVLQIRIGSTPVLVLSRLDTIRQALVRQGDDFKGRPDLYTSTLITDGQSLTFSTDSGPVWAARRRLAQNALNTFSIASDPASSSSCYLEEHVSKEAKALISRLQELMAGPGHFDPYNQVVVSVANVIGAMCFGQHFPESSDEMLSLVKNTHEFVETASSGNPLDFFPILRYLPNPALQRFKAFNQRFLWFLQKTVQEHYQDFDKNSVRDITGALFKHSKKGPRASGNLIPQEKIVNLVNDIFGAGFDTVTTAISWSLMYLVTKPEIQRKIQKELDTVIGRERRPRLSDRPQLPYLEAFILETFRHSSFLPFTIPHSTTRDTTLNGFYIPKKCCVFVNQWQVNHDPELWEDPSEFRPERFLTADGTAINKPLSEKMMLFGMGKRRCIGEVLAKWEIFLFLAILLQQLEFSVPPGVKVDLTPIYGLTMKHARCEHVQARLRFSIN

[5] = AUClast in mouse at 5 mg/kg, po; assay type: ADME, organism-based; set-up: dose 5 mg/kg, route oral, time 0 - last; settings: in vivo
Mus musculus [6] = assay: (§2) In-vivo inhibition of MGAT3-mediated TAG synthesis in human MGAT3 transgenic mouse assessed as reduction in incorporation of glycerol-d8 in to triolein expressed as atom percent excess at 200 mg/kg, po dosed 1 hr before of 100 mg/kg, iv glycerol-d8 and measured 30 mins post glycerol-d8 dosing by LC-MS method; assay type: functional, organism-based
In short: (§3)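 Fed mice (wild type or human MOGAT3 transgenic), studied 8 AM–12 PM. Oral dosing in 0.5% methyl cellulose in saline, alone or with DGAT1 inhibitor (30 mg/kg) and DGAT2 inhibitor (10 mg/kg). After 1 h, 100 mg/kg uniformly labelled D8-glycerol (10 mg/mL in saline) given by tail vein. EDTA plasma taken 30 min later; D5-glycerol enrichment in triolein (18:1/18:1/18:1) measured by LC/MS, reported as mean atom percent excess ± SE.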

Mus musculus [7] = assay: (§4) Effect on incorporation of glycerol-d8 into triolein in wild type mouse by measuring atom percent excess at 200 mg/kg, po dosed 1 hr before of 100 mg/kg, iv glycerol-d8 and measured 30 mins post glycerol-d8 dosing by LC-MS method; assay type: functional, organism-based; in short: as §3
Cytochrome P450 3A4 = Cytochrome P450 3A4 (Homo sapiens, UniProt P08684); assay: Inhibition of human CYP3A4; assay type: ADME
Chain of Cytochrome P450 3A4 (P08684 whole entry): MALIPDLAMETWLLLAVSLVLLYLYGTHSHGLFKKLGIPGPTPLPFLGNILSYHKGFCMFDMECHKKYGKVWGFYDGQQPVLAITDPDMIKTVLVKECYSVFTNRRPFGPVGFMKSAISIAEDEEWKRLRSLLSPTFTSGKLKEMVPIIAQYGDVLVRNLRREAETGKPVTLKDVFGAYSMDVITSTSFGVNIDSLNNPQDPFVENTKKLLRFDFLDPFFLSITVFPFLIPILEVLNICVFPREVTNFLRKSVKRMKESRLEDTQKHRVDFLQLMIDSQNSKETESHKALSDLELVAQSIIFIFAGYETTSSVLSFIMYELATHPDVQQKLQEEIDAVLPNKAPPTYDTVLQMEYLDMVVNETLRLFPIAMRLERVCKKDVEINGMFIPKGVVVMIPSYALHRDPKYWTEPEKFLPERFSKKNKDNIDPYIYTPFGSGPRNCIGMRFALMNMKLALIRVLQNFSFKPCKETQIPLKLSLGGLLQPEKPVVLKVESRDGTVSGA

[8] = Genotoxicity in micronucleus (unknown origin) by micronucleus assay
[9] = molecular target: T3, Diacylglycerol O-acyltransferase 2 (Homo sapiens, UniProt Q96PD7); assay: Inhibition of DGAT2 (unknown origin) using [1-14C]decanoyl-CoA and didecanoyl-sn-glycerol substrates incubated for 40 mins
T3 sequence (Q96PD7 whole entry): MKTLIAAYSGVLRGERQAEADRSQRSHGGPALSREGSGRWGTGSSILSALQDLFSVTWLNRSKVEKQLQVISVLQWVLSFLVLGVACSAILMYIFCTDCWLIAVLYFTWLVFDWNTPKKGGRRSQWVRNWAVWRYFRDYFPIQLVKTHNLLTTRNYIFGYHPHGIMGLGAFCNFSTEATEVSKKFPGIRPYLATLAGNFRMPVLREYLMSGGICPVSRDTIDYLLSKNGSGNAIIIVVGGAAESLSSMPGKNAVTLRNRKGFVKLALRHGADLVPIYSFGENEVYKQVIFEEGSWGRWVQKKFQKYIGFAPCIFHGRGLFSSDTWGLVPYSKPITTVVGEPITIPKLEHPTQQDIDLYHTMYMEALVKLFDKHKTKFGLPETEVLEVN
In short: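 DGAT2 membrane fraction (0.01 mg/mL) in 100 mM Hepes-NaOH pH 7.4, 20 mM MgCl2, 200 nM MAFP. Compound first held 20 min with 0.04% fatty-acid-free BSA, then preincubated 120 min at RT with enzyme. Started with 30 µM [1-14C]decanoyl-CoA and 125 µM 1,2-didecanoyl-sn-glycerol; ran 40 min at RT, acid-stopped. Labelled TAG read by scintillation after phase partitioning.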

[10] = Half life in mouse at 1 mg/kg, iv; assay type: ADME, organism-based; settings: in vivo; in short: as §1
HepG2 = assay: Toxicity in human HepG2 cells up to 300 uM incubated for 72 hrs; assay type: cell-based; settings: hepg2, 72 h
In short: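 HepG2 cells incubated with compound up to 300 µM for 72 hours.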

Cytochrome P450 2C8 = molecular target: T4, Cytochrome P450 2C8 (Homo sapiens, UniProt P10632); assay: Inhibition of human CYP2C8; assay type: ADME
T4 sequence (P10632 whole entry): T1 sequence (P10632 whole entry)

Mus musculus [11] = assay: as §4, with “dosing and co-treated with 30 mg/kg for DGAT1 inhibitor-12 and 10 mg/kg for DGAT2 inhibitor-13” for “dosing”; assay type: functional, organism-based
In short: (§5)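 Fed mice (wild type or human MOGAT3 transgenic) were studied between 8 AM and 12 PM. Inhibitors were given orally in 0.5% methyl cellulose in saline. After 1 h, D8-glycerol (10 mg/mL in saline) was injected into the tail vein. Blood was taken into EDTA 30 min later and plasma lipids extracted. D5-glycerol in triolein (18:1/18:1/18:1) was measured by LC/MS as atom percent excess, mean ± SE.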

Mus musculus [12] = assay: as §2, with “dosing and co-treated with 30 mg/kg for DGAT1 inhibitor-12 and 10 mg/kg for DGAT2 inhibitor-13” for “dosing”; assay type: functional, organism-based; in short: as §5
[13] = Cmax in mouse at 5 mg/kg, po; assay type: ADME, organism-based; set-up: dose 5 mg/kg, route oral; settings: in vivo
[14] = molecular target: Voltage-gated inwardly rectifying potassium channel KCNH2 (Homo sapiens, UniProt Q12809); assay: Inhibition of human ERG
Chain of Voltage-gated inwardly rectifying potassium channel KCNH2 (Q12809 whole entry): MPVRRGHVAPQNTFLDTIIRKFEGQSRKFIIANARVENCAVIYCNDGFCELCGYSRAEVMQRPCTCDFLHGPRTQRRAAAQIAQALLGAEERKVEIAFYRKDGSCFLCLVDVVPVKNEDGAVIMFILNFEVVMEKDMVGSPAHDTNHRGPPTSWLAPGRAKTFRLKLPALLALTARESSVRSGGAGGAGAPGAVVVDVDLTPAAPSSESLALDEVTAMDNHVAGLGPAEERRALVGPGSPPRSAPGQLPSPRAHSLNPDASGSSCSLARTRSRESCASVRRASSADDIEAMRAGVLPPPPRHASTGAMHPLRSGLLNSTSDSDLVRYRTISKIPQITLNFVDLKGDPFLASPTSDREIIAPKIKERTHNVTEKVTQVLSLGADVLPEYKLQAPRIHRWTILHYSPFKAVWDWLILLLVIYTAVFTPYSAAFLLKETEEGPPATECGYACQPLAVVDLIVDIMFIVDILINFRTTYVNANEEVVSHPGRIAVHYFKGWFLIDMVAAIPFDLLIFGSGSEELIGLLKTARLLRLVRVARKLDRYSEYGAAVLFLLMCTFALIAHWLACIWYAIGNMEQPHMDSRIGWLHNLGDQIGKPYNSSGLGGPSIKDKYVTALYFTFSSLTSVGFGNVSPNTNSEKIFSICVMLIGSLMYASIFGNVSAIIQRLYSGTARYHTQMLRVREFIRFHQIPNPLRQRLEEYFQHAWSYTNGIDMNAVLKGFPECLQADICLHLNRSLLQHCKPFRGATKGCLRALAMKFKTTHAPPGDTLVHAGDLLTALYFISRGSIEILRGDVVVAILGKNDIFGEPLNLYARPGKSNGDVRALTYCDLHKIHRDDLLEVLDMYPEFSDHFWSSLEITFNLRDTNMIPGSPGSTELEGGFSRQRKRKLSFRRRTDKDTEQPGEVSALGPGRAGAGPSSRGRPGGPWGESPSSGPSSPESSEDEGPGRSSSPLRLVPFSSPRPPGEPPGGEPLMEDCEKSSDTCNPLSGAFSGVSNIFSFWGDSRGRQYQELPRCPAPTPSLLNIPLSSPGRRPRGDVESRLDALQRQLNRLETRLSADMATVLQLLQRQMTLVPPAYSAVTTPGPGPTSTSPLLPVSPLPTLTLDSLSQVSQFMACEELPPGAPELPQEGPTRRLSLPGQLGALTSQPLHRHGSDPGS

[15] = Oral bioavailability in mouse at 5 mg/kg; assay type: ADME, organism-based; settings: in vivo
Salmonella typhimurium = assay: Genotoxicity in Salmonella typhimurium by Amest test; assay type: toxicity, organism-based; settings: salmonella enterica subsp. enterica serovar typhimurium
Cytochrome P450 2C9 = Cytochrome P450 2C9 (Homo sapiens, UniProt P11712); assay: Inhibition of human CYP2C9; assay type: ADME
Chain of Cytochrome P450 2C9 (P11712 whole entry): as the sequence (P11712 whole entry) above

[16] = Volume of distribution in mouse at 1 mg/kg, iv; assay type: ADME, organism-based; settings: in vivo; in short: as §1
[17] = molecular target: T5, Diacylglycerol O-acyltransferase 1 (Homo sapiens, UniProt O75907); assay: Inhibition of DGAT1 (unknown origin) assessed as effect on incorporation of [1-14C]decanoyl moiety into TG using [1-14C]decanoyl-CoA and 1,2-didecanoyl-sn-glycerol as substrates
T5 sequence (O75907 whole entry): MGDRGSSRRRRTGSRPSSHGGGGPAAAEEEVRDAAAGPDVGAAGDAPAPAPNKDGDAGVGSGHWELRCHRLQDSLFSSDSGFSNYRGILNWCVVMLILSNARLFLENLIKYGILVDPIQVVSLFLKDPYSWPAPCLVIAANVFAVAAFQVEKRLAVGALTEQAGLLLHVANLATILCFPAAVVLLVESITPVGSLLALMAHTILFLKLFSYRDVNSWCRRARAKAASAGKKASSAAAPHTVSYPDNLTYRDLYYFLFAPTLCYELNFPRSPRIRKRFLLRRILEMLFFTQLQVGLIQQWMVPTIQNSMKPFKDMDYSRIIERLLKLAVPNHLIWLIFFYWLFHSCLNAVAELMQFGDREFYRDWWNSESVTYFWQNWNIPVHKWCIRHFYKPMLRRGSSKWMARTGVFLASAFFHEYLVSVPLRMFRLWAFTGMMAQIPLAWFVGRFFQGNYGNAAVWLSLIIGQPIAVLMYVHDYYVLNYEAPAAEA

[18] = molecular target: T6, Peroxisome proliferator-activated receptor gamma (Homo sapiens, UniProt P37231); assay: Inhibition of PPARgamma (unknown origin)
T6 sequence (P37231 whole entry): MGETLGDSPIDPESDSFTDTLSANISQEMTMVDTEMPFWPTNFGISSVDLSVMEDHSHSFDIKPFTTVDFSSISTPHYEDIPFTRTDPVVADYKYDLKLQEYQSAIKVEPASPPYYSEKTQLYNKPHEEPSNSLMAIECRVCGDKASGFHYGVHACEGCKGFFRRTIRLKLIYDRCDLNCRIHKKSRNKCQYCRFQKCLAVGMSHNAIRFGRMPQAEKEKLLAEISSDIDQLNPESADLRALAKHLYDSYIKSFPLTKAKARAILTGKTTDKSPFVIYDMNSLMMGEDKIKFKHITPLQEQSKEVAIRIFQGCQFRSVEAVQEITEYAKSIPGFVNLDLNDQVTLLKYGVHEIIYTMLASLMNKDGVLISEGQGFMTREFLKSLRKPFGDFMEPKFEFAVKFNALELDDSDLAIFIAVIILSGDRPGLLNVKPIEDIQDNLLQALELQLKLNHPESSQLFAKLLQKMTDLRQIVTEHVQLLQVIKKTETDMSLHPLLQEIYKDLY

Cytochrome P450 2D6 = Cytochrome P450 2D6 (Homo sapiens, UniProt P10635); assay: Inhibition of human CYP2D6; assay type: ADME
Chain of Cytochrome P450 2D6 (P10635 whole entry): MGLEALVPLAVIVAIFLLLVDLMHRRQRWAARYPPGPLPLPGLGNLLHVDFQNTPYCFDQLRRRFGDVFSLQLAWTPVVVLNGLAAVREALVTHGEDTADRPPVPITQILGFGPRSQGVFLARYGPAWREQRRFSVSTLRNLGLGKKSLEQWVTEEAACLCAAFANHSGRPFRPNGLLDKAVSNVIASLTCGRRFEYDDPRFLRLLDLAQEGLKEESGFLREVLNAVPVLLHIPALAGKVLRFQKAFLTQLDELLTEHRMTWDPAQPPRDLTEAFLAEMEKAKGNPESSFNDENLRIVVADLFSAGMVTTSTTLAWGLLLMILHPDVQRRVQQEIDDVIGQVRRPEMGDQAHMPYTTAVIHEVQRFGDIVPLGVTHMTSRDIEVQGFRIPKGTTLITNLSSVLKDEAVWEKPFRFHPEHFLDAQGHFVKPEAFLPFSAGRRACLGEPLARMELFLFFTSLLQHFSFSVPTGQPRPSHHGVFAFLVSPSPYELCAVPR

SMILES: COc1cccc(CC(=O)N2Cc3ccc(S(=O)(=O)Nc4cnn(-c5ccc(F)cc5)n4)cc3C2)c1
microsomal CLint [1]: 13 µL/min/mg | inhibition at 3 µM (CYP2C8): 62% | inhibition at 3 µM (CYP2C9): 95% | logD [2]: 2.5 | Papp [3]: 6 ×10⁻⁶ cm/s

SMILES: COc1cccc(CC(=O)N2Cc3ccc(S(=O)(=O)Nc4cnn(C5COC5)n4)cc3C2)c1
microsomal CLint [1]: < 8 µL/min/mg | logD [2]: 0.2 | Papp [3]: 3 ×10⁻⁶ cm/s

SMILES: COc1cccc(CC(=O)N2Cc3ccc(S(=O)(=O)Nc4cnn(C5CCC5)n4)cc3C2)c1
clearance [4]: 1.4 mL/min/kg | inhibition (INH) (Cytochrome P450 1A2): Not Active | AUC(0-t) [5]: 27000 ng·h/mL | inhibition (Mus musculus [6]): inactive | Activity (Mus musculus [7]): inactive | microsomal CLint [1]: 22 µL/min/mg | inhibition (INH) (Cytochrome P450 3A4): Not Active | Activity [8]: Non-toxic | pIC50 [9]: < 4.00 | half-life [10]: 1.4 h | Activity (HepG2): Non-toxic | inhibition (INH) (Cytochrome P450 2C8): Not Active | Activity (Mus musculus [11]): inactive | inhibition (Mus musculus [12]): Active | Cmax [13]: 9300 ng/mL | inhibition (INH) [14]: Not Active | bioavailability [15]: 74% | Activity (Salmonella typhimurium): Non-toxic | inhibition (INH) (Cytochrome P450 2C9): Not Active | Vd [16]: 0.17 L/kg | pIC50 [17]: < 4.30 | logD [2]: 1.7 | pIC50 [18]: 5.40 | Papp [3]: 12 ×10⁻⁶ cm/s | inhibition (INH) (Cytochrome P450 2D6): Not Active

Now from value to compound:

microsomal CLint [1]: > 320 µL/min/mg | logD [2]: 3.9 | Papp [3]: 4 ×10⁻⁶ cm/s
SMILES: COc1cccc(CC(=O)N2Cc3ccc(S(=O)(=O)N(C)CCc4cccc(F)c4)cc3C2)c1

microsomal CLint [1]: < 8 µL/min/mg | logD [2]: 0.2 | Papp [3]: 1 ×10⁻⁶ cm/s
SMILES: COc1cccc(CC(=O)N2Cc3ccc(S(=O)(=O)Nc4cnn(C)n4)cc3C2)c1
